In PubChem BioAssay:
Results filed as inconclusive are left out. The source made the active and inactive calls.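 Rule for the calls, unless noted: active = cell viability at or below a set limit in both duplicate runs, the limit being the all-compound median minus 4 SD (cut at about 23% in these data, passing the limit was not always enough); inconclusive = no clear call, values can overlap the other calls; inactive = the rest.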

Legend:
[1] = OD615 S. cerevisiae growth inhibition, permissive medium, pilot counter-assay, permissive growth control for S. cerevisiae lifespan shortening project (AID 705;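 active = growth inhibition above 25% in both replicates, a cutoff set 3 SD above the mean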); conditions: OD615, 24 h, at 10 µM, active compounds read high
Method in brief: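 Material: engineered DeaD yeast; compound dosing: one dose 10 µM, DMSO 0.25% final; measure: yeast growth inhibition indicated by reduced 24 h OD615; detection: OD615 turbidity read; incubation: cells pre-grown 4 h, then 24 h compound exposure, 30 °C humidified; medium: permissive synthetic complete medium with raffinose and galactose carbon sources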

[2] = Restrictive medium S. cerevisiae growth inhibition, OD615, pilot screen of yeast lifespan reduction project, restrictive growth control (AID 706;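 active = growth inhibition above a set limit, 3 SD over mean compound inhibition, in both replicates, cut at about 43% in these data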;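 note: modified DeaD lifespan yeast strain shifted to restrictive glucose medium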); conditions: OD615, 48 h, at 10 µM, active compounds read high
Method in brief: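 material = engineered S. cerevisiae DeaD strain | medium = glucose-based CSMM-D restrictive medium | times = 4 h pre-incubation, 48 h exposure at 30 °C | technique = OD615 absorbance reading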

[3] = viability gain of MRP-1-high H69AR cells under doxorubicin, pilot screen, MRP-1 activator project, CellTiter-Glo, duplicate (AID 807;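 active = viability increase at or above a cutoff of the median across tested compounds plus 3 SD, cut at about 8.5% in these data, passing the limit was not always enough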;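 note: compound pretreatment 18-22 h then 72 h combined with doxorubicin; 0% = doxorubicin alone and 100% = vehicle without doxorubicin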); conditions: H69AR viability with doxorubicin, CellTiter-Glo luminescence; at 10 µM; active compounds read high
[4] = growth suppression of beta-catenin knockout HCT116, pilot screen, human colon tumor cells (AID 823); conditions: CellTiter-Glo, 60 h, at 10 µM, active compounds read low;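 note: 0% = wells killed by 20 µM Hyamine and 100% = untreated DMSO cell wells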
[5] = growth suppression of PTEN-deleted HCT116, pilot screen, cell-based, HCT116 clonal line, CellTiter-Glo (AID 824;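 active = viability at or below 27.92% in each of two runs, the all-compound median minus 4 SD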;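 note: 0% = 20 µM Hyamine control and 100% = vehicle cell control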); conditions: 60 h, at 10 µM, active compounds read low
[6] = inhibitors of the yeast RAM network, pilot screen, dse1pr::URA3 reporter, 5-FOA selection (AID 869;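 active = inhibition over a set limit, the all-compound mean plus 3 SD, in both replicate runs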;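 note: 0% = DMSO wells with no growth and 100% = 10 µM 1-NA-PP1 with full growth; RAM network block rescues cells from 5-FOA so hits raise OD615 growth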); conditions: S. cerevisiae dse1pr::URA3 5-FOA growth, OD615, 2 d; at 10 µM; active compounds read high; strain carries analog-sensitive mutant Cbk1 kinase
[7] = RAM signaling pathway blockade in yeast – S. cerevisiae, Pdr1DBD-CYC8 efflux-inhibited sensitized strain, primary screen (AID 1298;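 active = RAM network inhibition above 8.4% in each of two replicates, 3 SD over the compound average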;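 note: 0% = DMSO untreated cells without growth and 100% = 10 µM 1-NA-PP1 full growth; higher means more yeast growth rescued from 5-FOA killing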); conditions: S. cerevisiae cbk1-as DSE1-URA3 strain, 5-FOA growth OD615, 2 d; at 50 µM; active compounds read high

COc1cccc(NC(=O)CSc2ncnc3c2oc2ccccc23)c1
inactive: growth inhibition [1] -12.8% | growth inhibition [2] 6.07% | viability increase [3] -2.19% | viability [4] 94.2% | viability [5] 87.3% | inhibition [6] 2.46% | RAM network inhibition [7] 4.42%

CCOC(=O)N1CCN(C(=O)c2cc3cc(Br)ccc3oc2=O)CC1
inactive: growth inhibition [1] -3.99% | growth inhibition [2] -17.6% | viability increase [3] -3.3% | viability [4] 94.9% | viability [5] 89.7% | inhibition [6] 0.665% | RAM network inhibition [7] -1.94%

CC(=O)c1ccc(NC(=O)C2CCCN2S(=O)(=O)c2ccc(F)cc2)cc1 (stereo not drawn)
inactive: growth inhibition [1] -5.81% | growth inhibition [2] 0.06% | viability increase [3] 0.59% | viability [4] 98.5% | viability [5] 96.2% | inhibition [6] 2.9% | RAM network inhibition [7] 1.64%

CCCOC(=O)c1ccc(OCC(O)CN2C(=O)NC(C)(C)C2=O)cc1 (stereo not drawn)
inactive: growth inhibition [1] 1.83% | growth inhibition [2] 1.78% | viability increase [3] -0.77% | viability [4] 96.9% | viability [5] 97.2% | inhibition [6] 0.14% | RAM network inhibition [7] 0.77%

Cn1c2c(c3ccccc31)CC/C2=N\O
inactive: growth inhibition [1] 1.57% | growth inhibition [2] 18.9% | viability increase [3] -0.84% | viability [4] 100% | viability [5] 99% | inhibition [6] 1% | RAM network inhibition [7] 1.01%

COc1ccccc1Nc1nc2ccccc2n1C
inactive: growth inhibition [1] -11.6% | growth inhibition [2] -24.9% | viability increase [3] 0.31% | viability [4] 94.7% | viability [5] 94.6% | inhibition [6] 1.44% | RAM network inhibition [7] 4.17%

O=S(=O)(NCCSc1nnc(-c2ccco2)n1-c1ccccc1)c1ccccc1
inactive: growth inhibition [1] -14.1% | growth inhibition [2] -19.2% | viability increase [3] -3.53% | viability [4] 83.9% | viability [5] 87.1% | inhibition [6] 1.52% | RAM network inhibition [7] 6.44%

O=C(O)CCn1c(-c2ccccc2)cc2c1CCCC2=O
inactive: growth inhibition [1] 1.65% | growth inhibition [2] -0.555% | viability increase [3] -0.35% | viability [4] 95.7% | viability [5] 95% | inhibition [6] 4.84% | RAM network inhibition [7] 0.47%

Cc1cc(Nc2ncc(Cl)cc2Cl)n(-c2ccccn2)n1
inactive: growth inhibition [1] -1.14% | growth inhibition [2] 3.23% | viability increase [3] -5.35% | viability [4] 89.3% | viability [5] 76.5% | inhibition [6] 1.93% | RAM network inhibition [7] 4.08%

Cc1ccc(-c2nc(CS(=O)(=O)CC(=O)N3CC(C)CC(C)C3)c(C)o2)cc1 (stereo not drawn)
inactive: growth inhibition [1] 0.15% | growth inhibition [2] 4.4% | viability increase [3] -2.57% | viability [4] 58% | viability [5] 72.8% | inhibition [6] 1.93% | RAM network inhibition [7] 3.8%

CS(=O)(=O)N1CCN(c2nc(-c3ccc(F)cc3)cs2)CC1
inactive: growth inhibition [1] -4.7% | growth inhibition [2] 1.69% | viability increase [3] -0.68% | viability [4] 90.9% | viability [5] 88.8% | inhibition [6] 2.98% | RAM network inhibition [7] 3.11%

O=C(CN1CCN(Cc2ccccc2F)C1=O)NCCN1CCOCC1
inactive: growth inhibition [1] -2.78% | growth inhibition [2] 5.44% | viability increase [3] -0.58% | viability [4] 109% | viability [5] 99.5% | inhibition [6] 1.27% | RAM network inhibition [7] 1.5%

CCOC(=O)c1cc2c(=O)n3cccc(C)c3nc2n(CCCOC)c1=NC(=O)c1cccnc1
inactive: growth inhibition [1] -11.3% | growth inhibition [2] -9.9% | viability increase [3] -4.94% | viability [4] 92.5% | viability [5] 92.2% | inhibition [6] 0.515% | RAM network inhibition [7] 6.01%

O=C(COc1ccccc1)Nc1nnc(-c2ccccc2)o1
inactive: growth inhibition [1] -5.84% | growth inhibition [2] 4.22% | viability increase [3] 0.2% | viability [4] 104% | viability [5] 94.1% | inhibition [6] 1.29% | RAM network inhibition [7] -1.25%

CC(C)Cc1cc(C(=O)Nc2cc(Cl)ccc2Cl)no1
inactive: growth inhibition [1] -14.2% | growth inhibition [2] -0.125% | viability increase [3] -2.35% | viability [4] 104% | viability [5] 98% | inhibition [6] 3.71% | RAM network inhibition [7] 1.67%

O=C1CCCN1CC(CN1CCOCC1)Sc1nc2ccccc2c(=O)n1-c1ccccc1 (stereo not drawn)
inactive: growth inhibition [1] -2.25% | growth inhibition [2] -6.07% | viability increase [3] -6.36% | viability [4] 92.1% | viability [5] 97.3% | inhibition [6] 1.88% | RAM network inhibition [7] 1.94%

CCCNc1nc2c(c(=O)n(C)c(=O)n2C)n1Cc1ccc(F)cc1
inactive: growth inhibition [1] -3.24% | growth inhibition [2] -4.52% | viability increase [3] -1.45% | viability [4] 78.8% | viability [5] 79.1% | inhibition [6] 0.88% | RAM network inhibition [7] 3.07%

CCCCCOC(=O)c1[nH]c2c(c1C)C(=O)CC(c1ccco1)C2 (stereo not drawn)
inactive: growth inhibition [1] -15% | growth inhibition [2] -3.28% | viability increase [3] -5.25% | inhibition [6] 0.18% | RAM network inhibition [7] -0.31%
active: viability [4] 14.5% | viability [5] 16.3%

O=C(CN1CCOc2ccccc21)NC1CC1
inactive: growth inhibition [1] -8.82% | growth inhibition [2] 8.71% | viability increase [3] -3.71% | viability [4] 88.1% | viability [5] 98.8% | inhibition [6] 1.16% | RAM network inhibition [7] -0.26%

COc1ccc(C(=O)c2cnc(C(C)C)n2C)cc1
inactive: growth inhibition [1] -3.74% | growth inhibition [2] -9.59% | viability increase [3] 2.12% | viability [4] 98.2% | viability [5] 90.2% | inhibition [6] 1.88% | RAM network inhibition [7] 4.97%

Cc1cc(OCc2ccc(F)cc2)nc(-c2ccccc2O)n1
inactive: growth inhibition [1] -0.25% | growth inhibition [2] -3.18% | viability increase [3] 2.19% | viability [4] 76.6% | viability [5] 70.3% | inhibition [6] 1.35% | RAM network inhibition [7] 2.72%

COc1ccc(Cl)cc1Nc1cc(C)nc2nc(C)nn12
inactive: growth inhibition [1] -5.01% | growth inhibition [2] -6.77% | viability increase [3] -3.12% | viability [4] 103% | viability [5] 94.8% | inhibition [6] -0.515% | RAM network inhibition [7] 3.45%

Cc1ccc(S(=O)(=O)n2ccnc2)cc1C
inactive: growth inhibition [1] -7.98% | growth inhibition [2] -8.12% | viability increase [3] -0.49% | viability [4] 96.1% | viability [5] 88.9% | inhibition [6] 1.86% | RAM network inhibition [7] 2.35%

CN(C)S(=O)(=O)c1ccc(C(=O)Nc2ccccn2)cc1
inactive: growth inhibition [1] -10.3% | growth inhibition [2] -19.3% | viability increase [3] -0.7% | viability [4] 96.6% | viability [5] 89.2% | inhibition [6] 1.31% | RAM network inhibition [7] -1.36%
